The text below walks through data of ChEMBL document CHEMBL4118197, “The discovery and preclinical evaluation of BMS-707035, a potent HIV-1 integrase strand transfer inhibitor” (Bioorg Med Chem Lett, 2018).

Data set [1] can be described thus: Clearance in Sprague-Dawley rat at 1 mg/kg, iv after 4 hrs. The settings on record: in vivo. The format is ADME, organism-based. The procedure, abridged: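 Male Sprague-Dawley rats given 1 mpk IV in PEG400/ethanol (90:10); blood sampled at 5 and 30 min and 1, 2 and 4 h post-dose; clearance from plasma profile.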
Data set [2] deals with Human immunodeficiency virus type 1 integrase (Human immunodeficiency virus 1, UniProt Q7ZJM1). The experiment in a line: Inhibition of HIV1 integrase strand transfer activity.
Chain of Human immunodeficiency virus type 1 integrase (Q7ZJM1 whole entry): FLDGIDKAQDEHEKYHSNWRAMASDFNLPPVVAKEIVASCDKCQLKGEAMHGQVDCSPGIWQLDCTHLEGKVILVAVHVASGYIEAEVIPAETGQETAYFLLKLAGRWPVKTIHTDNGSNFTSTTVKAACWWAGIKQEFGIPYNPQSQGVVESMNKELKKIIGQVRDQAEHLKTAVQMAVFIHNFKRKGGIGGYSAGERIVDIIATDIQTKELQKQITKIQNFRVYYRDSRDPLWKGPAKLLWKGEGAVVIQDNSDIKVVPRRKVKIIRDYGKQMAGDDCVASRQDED

In turn, `CC1(C)OCCn2c1nc(C(=O)NCc1ccc(F)cc1S(C)(=O)=O)c(O)c2=O` displayed a clearance in data set [1] of 6.9 mL/min/kg. Further, half-maximal inhibition in data set [2] (IC50) was put at 6 nM.
`CC1(C)OCCn2c1nc(C(=O)NCc1ccc(F)cc1N1CCOCC1)c(O)c2=O` returned a clearance in data set [1] of 29 mL/min/kg. In data set [2], the half-inhibitory concentration (IC50) is 5 nM.

By clearance is commonly meant the volume of plasma or blood freed of the substance per unit of time. In general, IC50 refers to the midpoint of a concentration-inhibition curve.
